Reference: ChEMBL document CHEMBL1153726, “Synthesis and anticancer activity of sclerophytin-inspired hydroisobenzofurans” (Bioorg Med Chem Lett, 2009)
pIC50: −log10 of the molar value.

Assay: Antitumor activity against human KB3 cells after 96 hrs by MTT assay
Type: functional, cell-based
Conditions: KB3, 96 h
Procedure, shortened: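 Human KB-3 carcinoma cells exposed to increasing compound concentrations; viability read by MTT colorimetric assay after 96 h. Values are means of triplicate assays, expressed relative to untreated controls.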

Compound	pIC50
C=C(C)[C@H]1CC=C(C)C2=CO[C@@H](c3ccccc3Br)[C@@H]21	5.40
C=C(C)[C@H]1CC(=O)C(C)=C2[C@@H](C(=O)OCC)O[C@@H](c3cccc(Cl)c3Cl)[C@@H]21	5.30
C=C(C)[C@H]1CC=C(C)C2=CO[C@@H](c3cccc4ccccc34)[C@@H]21	< 4.00
C=C(C)[C@H]1CC=C(C)[C@@]2(O)[C@@H]1[C@H](c1cccc3ccccc13)O[C@@H]2C(=O)OC	5.00
C=C(C)[C@H]1CC(=O)C(C)=C2[C@@H](C(=O)OCC)O[C@@H](c3ccccc3Br)[C@@H]21	4.15
C=C(C)[C@H]1CC=C(C)[C@@]2(O)[C@@H]1[C@H](c1ccccn1)O[C@@H]2C(=O)OC	4.00
C=C(C)[C@H]1CC=C(C)[C@@]2(O)[C@@H]1[C@H](c1cccc(Br)c1)O[C@@H]2C(=O)OCC	5.52
C=C(C)[C@H]1CC=C(C)[C@@]2(O)[C@@H]1[C@H](c1ccccc1Br)O[C@@H]2C(=O)OCC1CCCC1	< 4.00
C=C(C)[C@H]1CC=C(C)[C@@]2(O)[C@@H]1[C@H](c1ccccc1Br)O[C@@H]2C(=O)O	< 4.00
